Assay results as given in ChEMBL document CHEMBL1156280, “Design and synthesis of boron-containing PDE4 inhibitors using soft-drug strategy for potential dermatologic anti-inflammatory application” (Bioorg Med Chem Lett, 2010).
pIC50: −log10 of the molar value.

Assays:
[1] = test system: THP-1; assay: Antiinflammatory activity in human THP1 cells assessed as inhibition of IL2 release; format: functional, cell-based
[2] = test system: THP-1; assay: Antiinflammatory activity in human THP1 cells assessed as inhibition of TNFalpha release; format: functional, cell-based
[3] = test system: THP-1; assay: Antiinflammatory activity in human THP1 cells assessed as inhibition of IFN-gamma release; format: functional, cell-based
[4] = test system: THP-1; assay: Antiinflammatory activity in human THP1 cells assessed as inhibition of IL5 release; format: functional, cell-based
[5] = Inhibition of PDE4 at 10 uM
[6] = test system: THP-1; assay: Antiinflammatory activity in human THP1 cells assessed as inhibition of IL10 release; format: functional, cell-based
[7] = Inhibition of PDE4
[8] = Chemical stability in phosphate buffer of pH 7.4 assessed as change in ester; format: physicochemical; details: read-out: Activity
In short: (§1)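 Compounds at 5 µM final in female CD-1 mouse plasma (K2EDTA) or PBS pH 7.4, 37 °C with mild shaking for 1 h. A time-0 plate was held on ice. Reactions were quenched with internal standard in acetonitrile or methanol, then centrifuged, and the supernatant was analysed by LC/MS/MS for loss of ester and appearance of the corresponding acid. Triplicates, values are means.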

[9] = test system: Plasma; assay: Metabolic stability in CD1 mouse plasma assessed as change in ester; format: ADME, cell-free; in short: as §1
[10] = test system: Plasma; assay: Metabolic stability in CD1 mouse plasma assessed as change in formation of acid; format: ADME, cell-free; in short: as §1
[11] = test system: Mus musculus; assay: Antiinflammatory activity in mouse assessed as inhibition of phorbol ester-induced ear edema at 1 mg/ear; format: functional
[12] = test system: Mus musculus; assay: Antiinflammatory activity in mouse assessed as inhibition of phorbol ester-induced ear edema at 3 mg/ear; format: functional
[13] = Chemical stability in phosphate buffer of pH 7.4 assessed as formation of acid; format: physicochemical; in short: as §1
[14] = Cmax in CD1 mouse at 25 mg/kg, iv; format: ADME, organism-based; parameters: dose 25 mg/kg, route intravenous; details: in vivo
In short: (§2)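 A single 25 mg/kg iv dose in 1-methyl-2-pyrrolidone/propylene glycol/PEG-400 (10:40:50, v/v/v) was given to non-fasted CD-1 mice, n = 3. Plasma ester and acid were measured over 6 h. Non-compartmental analysis gave the PK parameters, and iv bioavailability was taken as 100%.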

[15] = Tmax in CD1 mouse at 100 mg/kg, sc; format: ADME, organism-based; parameters: dose 100 mg/kg, route subcutaneous; details: in vivo
In short: (§3)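 Non-fasted CD-1 mice (n = 3 per group) received a single 100 mg/kg dose sc or po as a suspension in 1% carboxymethylcellulose. Plasma ester and its acid metabolite were followed over 6 h. Parameters came from a non-compartmental model, with bioavailability referenced to iv set at 100%.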

[16] = Cmax in CD1 mouse at 100 mg/kg, po; format: ADME, organism-based; parameters: dose 100 mg/kg, route oral; details: in vivo; in short: as §3
[17] = Bioavailability in CD1 mouse at 100 mg/kg, sc; format: ADME, organism-based; details: in vivo; in short: as §3
[18] = AUC in CD1 mouse at 100 mg/kg, sc; format: ADME, organism-based; parameters: dose 100 mg/kg, route subcutaneous; details: plasma; in short: as §3
[19] = Oral bioavailability in CD1 mouse at 100 mg/kg; format: ADME, organism-based; details: in vivo; in short: as §3
[20] = Tmax in CD1 mouse at 100 mg/kg, po; format: ADME, organism-based; parameters: dose 100 mg/kg, route oral; details: in vivo; in short: as §3
[21] = test system: Mus musculus; assay: Bioavailability in CD1 mouse at 25 mg/kg, iv; format: ADME, organism-based; details: in vivo; in short: as §2
[22] = Half life in CD1 mouse at 25 mg/kg, iv; format: ADME, organism-based; parameters: dose 25 mg/kg, route intravenous; details: in vivo; in short: as §2
[23] = Cmax in CD1 mouse at 100 mg/kg, sc; format: ADME, organism-based; parameters: dose 100 mg/kg, route subcutaneous; details: in vivo; in short: as §3
[24] = AUC in CD1 mouse at 100 mg/kg, po; format: ADME, organism-based; parameters: dose 100 mg/kg, route oral; details: plasma; in short: as §3

| pIC50 [7] | percent change in ester [8] [%] | Activity [9] [%] | Activity [10] [%] | SMILES | also measured |
| --- | --- | --- | --- | --- | --- |
| – | – | – | – | O=C(O)c1ccc(Oc2ccc3c(c2)COB3O)nc1 | pIC50 [1]: < 5.00; pIC50 [2]: < 5.00; pIC50 [3]: < 5.00; pIC50 [4]: < 5.00; inhibition [5]: 5%; pIC50 [6]: < 5.00 |
| 5.19 | – | – | – | O=C(O)c1ccc(Oc2ccc3c(c2)COB3O)cc1 | – |
| 6.54 | -8.9 | -43.6 | 29.4 | COC(=O)c1ccc(Oc2ccc3c(c2)COB3O)cc1 | – |
| 6.31 | – | – | – | N#Cc1ccc(Oc2ccc3c(c2)COB3O)cc1 [CRISABOROLE] | – |
| – | – | – | – | C[C@@H]1C[C@H]2[C@@H]3CCC4=CC(=O)C=C[C@]4(C)[C@@]3(F)[C@@H](O)C[C@]2(C)[C@@]1(O)C(=O)CO [DEXAMETHASONE] | inhibition (INH) [11]: 68% |
| 6.89 | -10.6 | -58.9 | 27.6 | CC(C)OC(=O)c1ccc(Oc2ccc3c(c2)COB3O)cc1 | – |
| 6.74 | – | – | – | N#Cc1ccc(Oc2ccc3c(c2)COB3O)nc1 | – |
| – | – | – | – | COc1ccc(C2CNC(=O)C2)cc1OC1CCCC1 (stereo not drawn) [ROLIPRAM] | inhibition (INH) [12]: 53%; inhibition (INH) [11]: 6% |
| 6.95 | 2.4 | -60.5 | 36.4 | CC(C)OC(=O)c1ccc(Oc2ccc3c(c2)COB3O)nc1 | Activity [13]: 1.4% |
| 6.12 | -8.8 | -94.9 | 58.8 | CCCOC(=O)c1ccc(Oc2ccc3c(c2)COB3O)cc1 | – |
| 6.66 | -3.2 | -76.2 | 53.6 | CCOC(=O)c1ccc(Oc2ccc3c(c2)COB3O)cc1 | – |
| 7.33 | -2.4 | -72.5 | – | CCOC(=O)c1ccc(Oc2ccc3c(c2)COB3O)nc1 | Cmax [14]: 12500 ng/mL; Tmax [15]: 30 min; pIC50 [1]: 7.00; pIC50 [2]: 6.70; Cmax [16]: 4390 ng/mL; bioavailability [17]: 97.8%; pIC50 [3]: 7.00; AUC [18]: 14500 ng·h/mL; bioavailability [19]: 10.8%; Tmax [20]: 15 min; pIC50 [4]: 6.70; F [21]: 100%; half-life [22]: 61.8 min; inhibition (INH) [11]: 59%; Cmax [23]: 12700 ng/mL; pIC50 [6]: 6.34; AUC [24]: 1660 ng·h/mL |
| 7.02 | -8.9 | -98 | 76.6 | CCCCOC(=O)c1ccc(Oc2ccc3c(c2)COB3O)nc1 | Activity [13]: 0.4% |
| 6.89 | -13.6 | -92.5 | 79.8 | CCCOC(=O)c1ccc(Oc2ccc3c(c2)COB3O)nc1 | Activity [13]: 0.5% |
| 7.08 | -9.8 | -42.4 | 31.6 | COC(=O)c1ccc(Oc2ccc3c(c2)COB3O)nc1 | Activity [13]: 0.4% |
